TDP2 inh: blocks human TDP2 phosphodiesterase activity | 0.34% of 370,000 active | inhibition, % at 12.8 µM | recombinant TDP2, T5PNP hydrolysis, p-nitrophenol absorbance 415 nm | AID 720702;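 active means inhibition above the mean of all tested compounds plus 3 SD, set per campaign, cut at about 25% in these data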
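Test system: Human TDP2 enzyme | Reagent: 5 mM T5PNP | Compound dosing: 12.8 µM single point, 1% DMSO | Incubation: Enzyme reaction with compound for 2 h at 37 °C | Technique: p-Nitrophenol epi absorbance | Read-out: % inhibition relative to enzyme-containing and enzyme-free wells | Benchmarks: High control without enzyme, low control DMSO plus TDP2 | Replicates: Singlicate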
Apaf1 inhib: inhibitors of human Apaf-1 apoptosome | AID 489030 | 0.71% of 330,000 active | reconstituted apoptosome caspase-3 activity, DEVD-Rh110 fluorescence | inhibition, % at 20 µM; active means inhibition of at least 40% at 20 µM
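Material: biochemical Apaf-1 apoptosome reconstitution. Medium: Hepes buffer, pH 7.5. Also added: cytochrome c activation, bis-DEVD rhodamine 110 substrate. Timing: 30 min compound preincubation, 50 min activation, room temperature. Measured by: rhodamine 110 fluorescence at Ex 480/Em 540 nm.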
GSTO1 inh: blocks human GSTO1 in RBBP9 counter-screen; P78417; recombinant GSTO1, activity-based probe fluorescence polarization; inhibition, % at 5.96 µM; 1.1% of 300,000 active; AID 1974;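 active means inhibition above the campaign mean inhibition plus 3 SD, cut at about 35% in these data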
PAD4 FP inh: PAD4 (human) enzyme inhibition; Q9UM07; recombinant PAD4, RCA probe fluorescence polarization; inhibition, % at 6.36 µM; 0.41% of 330,000 active; AID 485272;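 active means percent inhibition above a cutoff equal to the mean of all tested compounds plus 3 SD, cut at about 15% in these data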
Target sequence (Q9UM07 whole entry, looked up): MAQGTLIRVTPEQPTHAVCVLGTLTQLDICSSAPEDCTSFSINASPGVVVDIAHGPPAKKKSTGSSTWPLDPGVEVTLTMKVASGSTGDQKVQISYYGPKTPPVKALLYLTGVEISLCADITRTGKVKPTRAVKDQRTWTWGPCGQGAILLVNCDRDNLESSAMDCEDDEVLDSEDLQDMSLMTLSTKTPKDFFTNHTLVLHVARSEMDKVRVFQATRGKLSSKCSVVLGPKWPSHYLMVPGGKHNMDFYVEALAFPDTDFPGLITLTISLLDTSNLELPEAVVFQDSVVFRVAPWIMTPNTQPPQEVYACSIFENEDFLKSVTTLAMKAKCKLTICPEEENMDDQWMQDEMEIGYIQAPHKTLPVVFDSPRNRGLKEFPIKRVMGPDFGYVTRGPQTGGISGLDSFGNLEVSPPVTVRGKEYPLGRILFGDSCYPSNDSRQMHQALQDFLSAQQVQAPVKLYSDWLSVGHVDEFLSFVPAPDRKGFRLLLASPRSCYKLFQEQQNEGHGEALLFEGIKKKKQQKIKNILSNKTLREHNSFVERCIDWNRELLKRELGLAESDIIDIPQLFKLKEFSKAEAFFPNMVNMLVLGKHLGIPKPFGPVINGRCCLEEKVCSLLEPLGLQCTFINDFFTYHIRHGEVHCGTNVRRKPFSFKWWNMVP
TCR-CD3 inh: blocks the human TCR-CD3 interaction; TAMRA-labeled TCR probe fluorescence, biochemical; inhibition, % at 9.4 µM; 0.37% of 360,000 active; AID 651800; in the data active means inhibition above about 19%;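 further: recombinant mutant TCR 2C K166C tagged with TAMRA read by polarization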
SIAE primary: inhibitors of human sialic acid acetylesterase SIAE; inhibition, % at 9.66 µM; SIAE FP-Rh probe binding, fluorescence polarization; 0.69% of 370,000 active; Q9HAT2;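 active means inhibition above a cutoff: mean of compounds within the control limits plus 3 SD of those, cut at about 17% in these data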
GSTO1 confirm: GSTO1 (human) inhibition, confirmation | shares compounds with GSTO1 inh | recombinant GSTO1, probe fluorescence polarization | inhibition, % at 5.96 µM | 54% of 2,400 active | AID 2176;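 active means inhibition above the primary screen's cutoff, its mean inhibition plus 3 SD, cut at about 35% in these data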;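 further: loss of polarization as inhibitors block binding of rhodamine sulfonate ester activity probe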
Large screens that a line does not name were inactive (follow-up assays come after a bar, where shown). This is a sample that favours compounds with a hit; in the whole collection about 2.4% have one here.

CCOC(=O)Cn1c(=O)oc2cc(S(=O)(=O)Nc3ccc(N(CC)CC)cc3C)ccc21	GSTO1 inh 68 | GSTO1 confirm 62
O=S(=O)(O)c1cc(O)c2ccc(Nc3ccccc3)cc2c1	TCR-CD3 inh 34.8 (no result: Apaf1 inhib, GSTO1 inh, PAD4 FP inh)
CC1=CC(C)(C)Nc2ccc(OC(=O)CN3C(=O)CCC3=O)cc21	GSTO1 inh 62.2 | GSTO1 confirm inactive
S=C(Nc1ccccc1)N1CCn2cccc2C1c1cccnc1 (stereo not drawn)	none
O=C(CCN1C(=O)C2CC=C(Cl)CC2C1=O)Nc1ccccc1O (stereo not drawn)	none
O=C1C(Cl)=C(NS(=O)(=O)c2ccc([N+](=O)[O-])cc2)C(=O)c2ccccc21	GSTO1 inh 100 | GSTO1 confirm 88
COC(=O)C(N)Cc1ccc(O)c(O)c1 (stereo not drawn)	GSTO1 inh 90 | GSTO1 confirm inactive
Oc1[nH]c2ccccc2c1N=Nc1nc(Nc2ccccc2)nc(N2CCOCC2)n1	none
CCOC(=O)c1ccc(NC(=O)CN2C(=O)NC3(CCCCCC3)C2=O)cc1	none
COc1ccc(Br)cc1S(=O)(=O)NCc1ccccc1	none
CC(C)(C)N(C(=O)Cn1nnc(-c2ccc(F)cc2)n1)C(C(=O)NC1CCCC1)c1ccncc1 (stereo not drawn)	none
CC1CC2(CCCC2)N(C(=O)N(C)C)c2ccc(F)cc21 (stereo not drawn)	none
Cc1ccc(C2=NN(C(=O)CCl)C(c3cccs3)C2)o1 (stereo not drawn)	GSTO1 inh 99.2 | GSTO1 confirm 96.3
CCCCOC(=O)c1ccc(NC(=O)Nc2ccc(OC)c(OC)c2)cc1	SIAE primary 20.2
C=C(C)Cn1c2ccc(NC(=O)NCCc3cccs3)cc2c(=O)n1C	none (no result: Apaf1 inhib, GSTO1 inh, PAD4 FP inh)
COc1ccccc1NS(=O)(=O)c1cccc(C(=O)N2CCN(C/C=C/c3ccccc3)CC2)c1	Apaf1 inhib 45.8
C#CCOCCOCCOCCNc1nc(N2CCN(C(=O)CCCCCCCCCCNC(=O)[C@@H](CCC(=O)O)n3cc(CCCCCN)nn3)CC2)nc(N2CCN(C(=O)CCCCCCCCCCNC(=O)[C@H](CO)n3cc(CCCCCN)nn3)CC2)n1	Apaf1 inhib 54 (no result: TDP2 inh, TCR-CD3 inh, SIAE primary)
CCOC(=O)c1c(NC(=O)c2ccc(C)cc2)sc2c1CC(C)(C)NC2(C)C	Apaf1 inhib 54.3 (no result: TDP2 inh, TCR-CD3 inh, SIAE primary)
CCC(CC)C(=O)NCCc1ccc(OC)c(OC)c1	none
CCCCNC(=O)Nc1ccccc1C(=O)NCCC	none
CCc1n[nH]c(=S)n1/N=C/c1c(O)ccc2ccccc12	GSTO1 inh 38 | GSTO1 confirm inactive
Brc1ccc(C2Nc3cccc4cccc(c34)N2)o1	GSTO1 inh 54 (no result: TDP2 inh, TCR-CD3 inh, SIAE primary) | GSTO1 confirm inactive
O=C(NCCc1cccs1)c1cccs1	none
O=c1nc(-c2ccccc2)c2cc(SC(F)F)ccc2[nH]1	none
O=S(=O)(c1cc(Cl)ccc1Cl)n1cccn1	none
Cc1ccc(O)c(N)c1	none (no result: TDP2 inh, GSTO1 inh, TCR-CD3 inh, SIAE primary)
CC(=O)Nc1ccc2c(c1)C(=O)N(c1ccc(C)cc1)C2=O	none
CCOC(=O)C1(Cc2ccccc2)CCN(Cc2ccccc2OC)CC1	none (no result: Apaf1 inhib, GSTO1 inh, PAD4 FP inh, TCR-CD3 inh)
COC1=C(c2ccccc2)C(=O)c2ccccc2C1=O	GSTO1 inh 44 | GSTO1 confirm 35
CC(C)OC(=O)CC1C(=O)NCCN1C(=S)NC(=O)CCc1ccccc1 (stereo not drawn)	none
CC(=O)Nc1ccc(NC2=CC(=O)c3ccccc3C2=O)cc1	GSTO1 inh 39 | GSTO1 confirm inactive
Cc1cc(C)nc(SCC(=O)Nc2ccc(Br)cn2)n1	none
Cc1c(C(=O)Nc2ccc(Nc3ccccc3)cc2)cccc1[N+](=O)[O-]	none
CCOC(=O)c1cccc(C(=O)Nc2nc3ccc(OC)cc3s2)n1	GSTO1 inh 53 | GSTO1 confirm inactive
CCn1c(=S)sc2c(=O)n(CC(=O)NC(C)CCc3ccccc3)c(C)nc21 (stereo not drawn)	GSTO1 inh 34.8
O=c1[nH]c2ccc(S(=O)(=O)N3CCN(Cc4ccccc4)CC3)cc2[nH]c1=O	GSTO1 inh 34.9 (no result: TDP2 inh, TCR-CD3 inh, SIAE primary)
Cc1ccc(C)c(Sc2ccc(NC(=O)CCl)cc2)c1	GSTO1 inh 75 | GSTO1 confirm 82
CC(C)(C)C(=O)Cn1ncc(N2CCCC2)c(Br)c1=O	none
Brc1cccc(C2Nc3cccc4cccc(c34)N2)c1	GSTO1 inh 40 | GSTO1 confirm inactive
Oc1c(C(c2ccccc2)N2CCOCC2)ccc2ccccc12 (stereo not drawn)	none (no result: Apaf1 inhib, GSTO1 inh, PAD4 FP inh)
CCOC(=O)CN1CC23C=CC(O2)C(C(=O)Nc2ccc(OC)cc2OC)C3C1=O (stereo not drawn)	none
COc1ccc(CCNC(=O)Oc2ccccc2)cc1OC	none
CCOc1cc(CNc2ccc(O)cc2)ccc1OCc1ccc(Cl)cc1Cl	Apaf1 inhib 94, GSTO1 inh 87, PAD4 FP inh 30 (no result: TDP2 inh, TCR-CD3 inh, SIAE primary) | GSTO1 confirm inactive
CC(C)CC(=O)NC1(C(F)(F)F)C(=O)N(Cc2ccccc2)C2=C1C(=O)CC(C)(C)C2 (stereo not drawn)	none
CCOc1ccc(CN2C(=O)c3ccccc3C2=O)cc1C(=O)O	none
CCn1c(C)nc2cc(C(=O)N/N=C/c3cccc(O)c3O)ccc21	GSTO1 inh 45 | GSTO1 confirm inactive
CCc1nn(CCCC(=O)NCc2ccccc2Br)c(=O)c2cc3occc3n12	Apaf1 inhib 46
O=C(CCl)N1N=C(c2ccco2)CC1c1cccs1 (stereo not drawn)	GSTO1 inh 85.3 (no result: TDP2 inh, Apaf1 inhib, TCR-CD3 inh, SIAE primary) | GSTO1 confirm 99.1
Oc1ccc(/C=N/N2CCOCC2)c(O)c1O	GSTO1 inh 38
C#CCOCCOCCOCCNc1nc(N2CCN(C(=O)[C@H]([C@@H](C)CC)n3cc(CCCCN)nn3)CC2)nc(N2CCN(C(=O)[C@H](CCCCN)n3cc(CC(C)O)nn3)CC2)n1 (stereo partly drawn)	none
CCNc1ccc(Br)cc(C(=O)/C=C/c2c(Cl)cccc2Cl)c1=O	GSTO1 inh 37 (no result: TDP2 inh, TCR-CD3 inh, SIAE primary)
Fc1ccc(Nc2ccnc(C(F)(F)F)c2)cc1	none
C#CCOCCOCCOCCNc1nc(N2CCN(C(=O)CCCCCCCCCCNC(=O)Cn3cc(C[C@@H](C)O)nn3)CC2)nc(N2CCN(C(=O)CCCCCCCCCCNC(=O)[C@@H](CCSC)n3cc(CCO)nn3)CC2)n1	none (no result: TDP2 inh, TCR-CD3 inh, SIAE primary)
CCOC(=O)c1nnc2c(Br)c(-c3ccccc3)nn2c1C	none
COc1ccc(O)c(N)c1	Apaf1 inhib 76 (no result: TDP2 inh, GSTO1 inh, PAD4 FP inh, TCR-CD3 inh, SIAE primary)
CN1CCC(=NNC(=O)CN(c2ccc([N+](=O)[O-])cc2)S(=O)(=O)c2ccccc2)CC1	none
CC(=O)N1N=C(c2ccccc2)OC1c1ccc([N+](=O)[O-])s1 (stereo not drawn)	GSTO1 inh 41 (no result: TDP2 inh, TCR-CD3 inh, SIAE primary) | GSTO1 confirm inactive
Oc1ccc(C2C[C@H]3CC[C@@H]2C3)cc1O (stereo partly drawn)	GSTO1 inh 42
CCNc1ccc(Br)cc(C(=O)/C=C/c2ccc3c(c2)OCO3)c1=O	GSTO1 inh 53
COc1ccccc1CN1C(=O)CN(C2CCCCCC2)C(=O)C1c1ccc(F)cc1 (stereo not drawn)	none

Screens from PubChem BioAssay.
